Blank lines part the entries; values can stand above or below the molecule they belong to.
Key:
[1] = biological target: human BCL2 (residues 1–218) (Homo sapiens, UniProt P10415); experiment: Isothermal titration calorimetry of BECN1 BH3D-derived peptides binding to BCL2; details: ITC, 25°C, pH 7.5
Summary of the method: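 Soluble human BCL2 (1–218, C-terminal transmembrane helix removed) and synthetic BH3D-derived peptides (HPLC-purified >95%, mass confirmed by electrospray MS) were co-dialysed against 50 mM HEPES pH 7.5, 150 mM NaCl, 2 mM β-mercaptoethanol. BCL2 sat in the cell and peptide was titrated in at 25°C over 25 injections. Kd came from fitting an independent binding model.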

[2] = biological target: Soluble human BCL2 (residues 1-218), lacking the C-terminal transmembrane helix (human, UniProt P10415 1-218); experiment: ITC
Soluble human BCL2 (residues 1-218), lacking the C-terminal transmembrane helix, sequence (P10415 1-218): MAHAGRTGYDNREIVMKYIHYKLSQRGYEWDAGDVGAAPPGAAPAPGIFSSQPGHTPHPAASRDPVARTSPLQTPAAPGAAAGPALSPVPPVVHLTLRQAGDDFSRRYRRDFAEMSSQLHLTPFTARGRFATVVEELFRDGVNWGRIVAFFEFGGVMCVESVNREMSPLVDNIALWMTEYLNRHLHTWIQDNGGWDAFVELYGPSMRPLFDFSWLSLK

human BCL2 (residues 1–218), sequence (P10415 1-218): as above

Molecule: L116A: BECN1 BH3D-derived peptide with Ala substitution of L116 (DGGTMENLSRRAKVTGDLFDIMSGQT) [Mutant L116A]
Binding to BCL2 (in words) [1]: abolished

B1: human BECN1 BH3D peptide (residues 105-130) (peptide)
peptide: DGGTMENLSRRLKVTGDLFDIMSGQT
Kd [2]: 10.4 ± 3.5 µM | dH [2]: -4.25 ± 1.55 kcal/mol

B2: K117Q BECN1 BH3D peptide (peptide, UniProt Q14457 105-130, looked up)
peptide: DGGTMENLSRRLQVTGDLFDIMSGQT
dH [2]: -5.11 ± 1.1 kcal/mol

B3: M109A BECN1 BH3D peptide (peptide, UniProt Q14457 105-130, looked up)
peptide: DGGTAENLSRRLKVTGDLFDIMSGQT
dH [2]: -3.78 ± 0.693 kcal/mol

The remaining lines, values ahead:

Binding to BCL2 (in words) [1]: abolished
Molecule: F123A: BECN1 BH3D-derived peptide with Ala substitution of F123 (DGGTMENLSRRLKVTGDLADIMSGQT) [Mutant F123A]

Binding to BCL2 (in words) [1]: abolished | Binding to BCL2 (in words) ([1]; listed as DS BH3D): does not bind
Molecule: G120E+D121A: BECN1 BH3D-derived peptide with double G120E+D121A substitution (DS) (DGGTMENLSRRLKVTEALFDIMSGQT)

Binding to BCL2 (in words) [1]: abolished
Molecule: L112A: BECN1 BH3D-derived peptide with Ala substitution of L112 (DGGTMENASRRLKVTGDLFDIMSGQT) [Mutant L112A]
